Measured values published in ChEMBL document CHEMBL1140302, “Pyrrolo[1,5]benzoxa(thia)zepines as a new class of potent apoptotic agents. Biological studies and identification of an intracellular location of their drug target” (J Med Chem, 2005).
pIC50: −log10 of the molar value.

How the values were obtained:
NCI-H460 = assay: In vitro cytotoxic activity of compound against human lung carcinoma (NCI-H460) cell lines by sulforhodamine B (SRB) assay; assay type: functional, cell-based
Method in brief: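 NCI-H460 seeded at 3 × 10³ cells/well, 24 h at 37 °C, then 24 h drug exposure at 10 decreasing concentrations (200–0.5 µM; drug in 10% DMSO in water; at least eight replicates each). PBS washes, 48 h recovery, TCA fixation, sulforhodamine B staining, bound dye read at 540 nm. IC50 (± SD) from sigmoidal curve fitting.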

M109 = assay: In vitro cytotoxic activity of compound against (M109) mouse lung carcinoma cells by sulforhodamine B (SRB) assay; assay type: functional, cell-based
HT-29 = assay: In vitro cytotoxic activity of compound against human colon adenocarcinoma (HT-29) cell line by sulforhodamine B (SRB) assay; assay type: functional, cell-based
Mus musculus [1] = assay: Effect (30 mg/kg; i.p.) on body weight of BALB/c mice according to the qdx8 schedule; initial weight=21.02 grams; assay type: functional
Method in brief: (§1)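 Male Balb/c mice (5-6 weeks old, about 20 g), five per group, dosed ip once daily for 8 consecutive days at 30 mg/kg. Vehicle: Cremophor EL 1:1 with ethanol, then diluted 1:4 in PBS, 10 mL/kg. Vehicle-only control group. Body weight recorded. 24 h after the last dose, retro-orbital blood was taken under CO2 into heparin. RBC, WBC and PLT counted on a cell analyzer. ANOVA and Student's t test.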

HL-60 = assay: Percent apoptotic activity of compound in human acute myelocytic leukemia HL-60 cells at 10 uM for 16 h; assay type: functional
Method in brief: (§2)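 Seeded at 3 × 10⁵ cells/mL and given compound at 10 µM final from ethanol stock (vehicle 1% ethanol) for 16 h. Cytospin, RapiDiff staining, then ~300 cells counted by light microscopy (shrinkage, blebbing, nuclear condensation/fragmentation) for percent apoptosis.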

Mus musculus [2] = assay: Effect (30 mg/kg; i.p.) on hematology parameter of BALB/c mice as per the qdx8 schedule; assay type: functional; method in brief: as §1
LoVo = assay: In vitro cytotoxic activity of compound against (LoVo) human colon adenocarcinoma cells by sulforhodamine B (SRB) assay; assay type: functional, cell-based
Method in brief: (§3)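 Seeded at 1 × 10⁴ cells/well and grown 24 h at 37 °C; LoVo in Ham's F12, MesSa in McCoy's 5A, with 10% heat-inactivated FCS. Exposed 24 h to 10 decreasing concentrations (200–0.5 µM; dissolved in 10% DMSO in water; at least eight replicates each). Washed, 48 h recovery, TCA fixation, sulforhodamine B staining, OD 540 nm. IC50 (± SD) by sigmoidal curve fitting.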

K562 = assay: Percent apoptotic activity of compound in chronic myelogenous leukemia K562 cells at 10 uM for 16 h; assay type: functional, Homo sapiens; method in brief: as §2
[3] = In vitro cytotoxic activity of compound against (MesSa) human uterine sarcoma cells by sulforhodamine B (SRB) assay; assay type: functional, cell-based; method in brief: as §3

| Compound | Apoptotic Activity (HL-60) [%] | Apoptotic Activity (K562) [%] | other results |
| --- | --- | --- | --- |
| CN(C)C(=O)OC1=C(c2cccc3ccccc23)Oc2ccccc2[N+]2=C1CC=C2 | 44 | 48 | pIC50 (NCI-H460): 5.77; pIC50 (M109): 5.74; pIC50 (HT-29): 5.72; Weight (Mus musculus [1]): 20.8 g; PLT (Mus musculus [2]): 354 10E3/mm3; RBC (Mus musculus [2]): 9.45 10E6/mm3; WBC (Mus musculus [2]): 7.03 10^3/mm³; pIC50 (LoVo): 5.04; pIC50 [3]: 5.15 |
| CN(C)C(=O)OC1=C(c2cccc3ccccc23)Oc2cc(C(=O)O)ccc2-n2cccc21 | 0 | 0 | – |
| COc1ccc(C2=C(OC(=O)N(C)C)C3=[N+](C=CC3)c3ccccc3S2)cc1 | <10 | <10 | – |
| CC(=O)OC1=C(c2ccccc2)Oc2ccccc2[N+]2=C1CC=C2 | 0 | 0 | – |
| COc1ccc(C2=C(OC(=O)c3ccncc3)C3=[N+](C=CC3)c3ccccc3S2)cc1 | 31 | 32 | – |
| CC(=O)OC1=C(c2cccc3ccccc23)Sc2ccccc2[N+]2=C1CC=C2 | 39 | 41 | – |
| CN(C)C(=O)OC1=C(c2ccc3ccccc3c2)Oc2ccccc2[N+]2=C1CC=C2 | 0 | 0 | – |
| O=C(OC1=C(c2cccc3ccccc23)Sc2ccccc2[N+]2=C1CC=C2)c1ccncc1 | 55 | 27 | – |
| CCCCC(=O)OC1=C(c2cccc3ccccc23)Oc2ccccc2[N+]2=C1CC=C2 | 0 | 0 | – |
| CCN(CC)C(=O)OC1=C(c2cccc3ccccc23)Sc2ccccc2[N+]2=C1CC=C2 | 12 | 7 | – |
| CN(C)C(=O)OC1=C(c2cccc3ccccc23)Sc2ccccc2[N+]2=C1CC=C2 | 40 | 39 | – |
| CCOC(=O)c1ccc2c(c1)OC(c1cccc3ccccc13)=C(OC(=O)N(C)C)C1=[N+]2C=CC1 | 49 | 50 | – |
| CC(=O)OC1=C(c2cccc3ccccc23)Oc2ccccc2[N+]2=C1CC=C2 | 42 | 43 | – |
| CCCCCC(=O)OC1=C(c2cccc3ccccc23)Oc2ccccc2[N+]2=C1CC=C2 | 0 | 0 | – |
